Test results from ChEMBL document CHEMBL2346499, “Small molecule modulators of Wnt/β-catenin signaling” (Bioorg Med Chem Lett, 2013).
Active and inactive are the calls of the source. No cut-off for these calls is given here.

Molecular target: Frizzled-1 (Homo sapiens) (UniProt Q9UP38)
Sequence (Q9UP38 70-647 limits assumed): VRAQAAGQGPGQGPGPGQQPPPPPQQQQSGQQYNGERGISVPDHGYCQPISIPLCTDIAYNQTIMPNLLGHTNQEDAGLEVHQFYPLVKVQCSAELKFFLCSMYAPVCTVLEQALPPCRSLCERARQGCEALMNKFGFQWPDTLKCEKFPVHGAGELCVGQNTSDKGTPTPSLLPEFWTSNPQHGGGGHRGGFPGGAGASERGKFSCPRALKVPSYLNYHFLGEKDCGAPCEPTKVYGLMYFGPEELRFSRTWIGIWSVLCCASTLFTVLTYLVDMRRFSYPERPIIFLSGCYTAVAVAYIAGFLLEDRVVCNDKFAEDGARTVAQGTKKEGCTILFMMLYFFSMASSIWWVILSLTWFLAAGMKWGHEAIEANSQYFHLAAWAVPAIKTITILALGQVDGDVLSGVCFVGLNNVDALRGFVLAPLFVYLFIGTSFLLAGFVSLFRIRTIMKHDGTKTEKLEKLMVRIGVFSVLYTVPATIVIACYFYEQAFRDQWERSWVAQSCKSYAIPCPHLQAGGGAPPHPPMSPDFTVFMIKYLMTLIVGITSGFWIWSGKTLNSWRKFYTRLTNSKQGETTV
Experiment: Induction of internalization of Frizzled1-GFP (unknown origin) expressed in human U2OS cells at 12.5 uM after 6 hrs by confocal microscopy
Type: cell-based
Details: not given
In the case of `O=C(Nc1ccccc1[N+](=O)[O-])c1cc(Cl)ccc1O`, the Activity is reported as “inactive”.
With `O=C(Nc1cccc([N+](=O)[O-])c1)c1cc(Cl)ccc1O` the Activity was “inactive”.
In the case of `O=C(Nc1ccc([N+](=O)[O-])cc1Br)c1ccccc1O`, the Activity is reported as “Active”.
In the case of `[N-]=[N+]=NCCOCCOCCOc1cc([N+](=O)[O-])ccc1NC(=O)c1cc(Cl)ccc1O`, the Activity is reported as “Active”.
In the case of `O=C(Nc1ccc([N+](=O)[O-])cc1Cl)c1cccc(Cl)c1`, the Activity is reported as “inactive”.
In the case of `O=C(Nc1ccc(Oc2ccc(Cl)cc2)c(Cl)c1)c1cc(I)cc(I)c1O`, the Activity is reported as “inactive”.
For `[N-]=[N+]=Nc1ccc(NC(=O)c2cc(Cl)ccc2O)c(Cl)c1`, the Activity was “Active”.
With `Cc1cc(C(C#N)c2ccc(Cl)cc2)c(Cl)cc1NC(=O)c1cc(I)cc(I)c1O` (stereo not given) the Activity was “inactive”.
In the case of `COc1cc([N+](=O)[O-])ccc1NC(=O)c1cc(Cl)ccc1O`, the Activity is reported as “Active”.
In the case of `O=C(Nc1ccc([N+](=O)[O-])cc1Cl)c1cc(Cl)ccc1O` [NICLOSAMIDE], the Activity is reported as “Active”.
With `O=C(Nc1ccc([N+](=O)[O-])cc1)c1cc(Br)ccc1O` the Activity was “Active”.
For `O=C(Nc1ccc([N+](=O)[O-])cc1Cl)c1ccccc1O`, the Activity was “Active”.
In the case of `O=C(Nc1ccc([N+](=O)[O-])cc1Cl)c1cc(Br)ccc1O`, the Activity is reported as “Active”.
With `O=C(Nc1ccc(NS(=O)(=O)c2ccc(Cl)cc2)cc1Cl)c1cc(Cl)ccc1O` the Activity was “inactive”.
In the case of `O=C(Nc1ccc([N+](=O)[O-])cc1)c1cc(Cl)ccc1O`, the Activity is reported as “Active”.
For `O=C(Nc1ccc(Br)cc1)c1cc(Br)cc(Br)c1O`, the Activity was “inactive”.
With `Nc1ccc(NC(=O)c2cc(Cl)ccc2O)c(Cl)c1` the Activity was “inactive”.
With `COc1ccc(Cl)cc1C(=O)Nc1ccc([N+](=O)[O-])cc1Cl` the Activity was “inactive”.
In the case of `O=C(Nc1cc(Cl)cc(Cl)c1O)c1c(O)c(Cl)cc(Cl)c1Cl`, the Activity is reported as “inactive”.

Tested on: not listed separately
Experiment: Induction of Wnt3A/beta-catenin signaling in HEK293 cells after 8 hrs by TOPflash reporter assay
Type: cell-based
Details: Homo sapiens
Procedure, shortened: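 HEK293 cells carrying TOPflash reporter, treated with or without Wnt3A conditioned medium (5% as reference sample) plus compound at the indicated concentrations for 8 hrs; luciferase read as relative luciferase units; significance versus Wnt3A-only sample by t test.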
In the case of `O=C(Nc1ccc(NS(=O)(=O)c2ccc(Cl)cc2)cc1Cl)c1cc(Cl)ccc1O`, the Activity is reported as “Dose-dependent effect”.
